According to ChEMBL document CHEMBL1955814, “Tailoring of integrin ligands: probing the charge capability of the metal ion-dependent adhesion site” (J Med Chem, 2012):

Legend:
[1] = Apparent permeability across human Caco2 cells after 30 to 150 mins; format: ADME, cell-based; conditions: Caco-2
Summary of the method: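 Caco-2 monolayers, passage 52−60, grown 21−23 days on polycarbonate inserts (0.4 μm pores, 1.1 cm²) until TEER stable at 300−500 Ω cm². Apical-to-basolateral transport at 37 °C with shaking after 30 min buffer preincubation. Basolateral samples at 30, 60, 90, 120 and 150 min, replaced with fresh buffer. Mass balance done per compound.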

[2] = target: Integrin alpha-IIb/beta-3 (Homo sapiens, UniProt P05106+P08514); test: Displacement of extracellular matrix protein fibrinogen from human integrin alpha2bbeta3 after 1 hr by competitive ELISA; format: protein-complex assay
Sequence of Integrin alpha-IIb/beta-3 (P05106 27-788 limits assumed): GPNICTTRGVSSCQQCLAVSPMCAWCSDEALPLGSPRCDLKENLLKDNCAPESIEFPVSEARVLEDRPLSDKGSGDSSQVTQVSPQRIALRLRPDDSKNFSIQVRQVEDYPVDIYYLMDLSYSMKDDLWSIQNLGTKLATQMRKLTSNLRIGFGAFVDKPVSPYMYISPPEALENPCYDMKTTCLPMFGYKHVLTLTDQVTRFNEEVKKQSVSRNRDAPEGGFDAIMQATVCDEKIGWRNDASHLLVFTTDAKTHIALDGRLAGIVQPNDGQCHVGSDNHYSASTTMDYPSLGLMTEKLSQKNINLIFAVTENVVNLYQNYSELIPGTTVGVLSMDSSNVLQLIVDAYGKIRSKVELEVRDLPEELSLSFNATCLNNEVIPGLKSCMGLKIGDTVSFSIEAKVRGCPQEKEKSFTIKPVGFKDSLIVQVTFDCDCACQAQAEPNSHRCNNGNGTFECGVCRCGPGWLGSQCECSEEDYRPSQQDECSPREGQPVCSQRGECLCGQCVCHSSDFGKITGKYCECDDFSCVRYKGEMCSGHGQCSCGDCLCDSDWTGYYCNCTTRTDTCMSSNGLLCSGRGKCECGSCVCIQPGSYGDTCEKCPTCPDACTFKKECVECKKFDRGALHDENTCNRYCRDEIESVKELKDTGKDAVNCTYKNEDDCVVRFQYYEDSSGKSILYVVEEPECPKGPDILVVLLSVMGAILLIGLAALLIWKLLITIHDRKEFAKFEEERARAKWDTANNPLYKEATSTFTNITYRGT
Sequence of Integrin alpha-IIb/beta-3 (P08514 32-887 limits assumed): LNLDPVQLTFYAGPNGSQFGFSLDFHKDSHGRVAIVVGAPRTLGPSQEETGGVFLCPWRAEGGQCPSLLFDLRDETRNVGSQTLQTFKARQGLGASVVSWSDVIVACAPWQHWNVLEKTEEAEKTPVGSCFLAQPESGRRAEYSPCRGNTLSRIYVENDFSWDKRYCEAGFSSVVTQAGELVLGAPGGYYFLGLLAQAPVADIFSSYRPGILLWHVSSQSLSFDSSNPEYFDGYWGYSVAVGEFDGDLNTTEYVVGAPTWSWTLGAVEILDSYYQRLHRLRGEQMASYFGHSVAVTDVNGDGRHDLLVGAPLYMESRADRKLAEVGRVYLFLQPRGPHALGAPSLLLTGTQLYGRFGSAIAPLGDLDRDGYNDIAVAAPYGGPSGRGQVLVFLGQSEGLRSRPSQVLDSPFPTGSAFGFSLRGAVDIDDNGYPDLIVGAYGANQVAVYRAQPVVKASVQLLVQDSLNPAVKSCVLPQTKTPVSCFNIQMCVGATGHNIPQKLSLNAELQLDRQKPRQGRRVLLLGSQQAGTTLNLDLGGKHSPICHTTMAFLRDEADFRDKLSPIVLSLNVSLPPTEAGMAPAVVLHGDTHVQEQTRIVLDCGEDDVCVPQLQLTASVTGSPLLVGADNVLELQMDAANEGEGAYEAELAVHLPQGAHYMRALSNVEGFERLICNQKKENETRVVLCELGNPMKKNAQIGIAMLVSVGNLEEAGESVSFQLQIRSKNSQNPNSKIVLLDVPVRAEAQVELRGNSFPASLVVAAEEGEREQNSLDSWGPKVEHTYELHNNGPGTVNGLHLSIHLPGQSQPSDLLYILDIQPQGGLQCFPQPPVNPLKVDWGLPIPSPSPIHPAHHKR
Sequence of Integrin alpha-IIb/beta-3 (P08514 891-1039 limits assumed): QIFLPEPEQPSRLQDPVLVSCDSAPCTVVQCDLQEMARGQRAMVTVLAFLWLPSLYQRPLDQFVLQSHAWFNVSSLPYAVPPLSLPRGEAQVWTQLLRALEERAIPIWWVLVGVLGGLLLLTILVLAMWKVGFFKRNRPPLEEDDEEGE
Summary of the method: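 Plates coated overnight at 4 °C with 10 μg/mL fibrinogen in carbonate buffer pH 9.6, blocked with 1% BSA in Tris buffer containing 1 mM Ca2+, Mg2+ and Mn2+. Inhibitor (0.00013−10 μM final) plus 2.5 μg/mL final soluble human αIIbβ3 for 1 h at RT. Bound integrin detected with anti-CD41b and peroxidase secondary antibody, A450.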

A Papp [1] of 2.4 ×10⁻⁶ cm/s was found for `OC[C@@H](O)[C@@H](O)[C@H](O)[C@H](O)CO` [MANNITOL] in this work.
With `CCCCS(=O)(=O)N[C@@H](Cc1ccc(OCCCCC2CCNCC2)cc1)C(=O)O` [TIROFIBAN] the Papp [1] was < 0.01 ×10⁻⁶ cm/s.
With `O=C(NC[C@H](NS(=O)(=O)c1ccccc1)[PH](=O)O)c1ccc(OCCC2CCNCC2)cc1` the IC50 ([2]; read-out: IC50) was 1.2 nM and the Papp [1] was < 0.01 ×10⁻⁶ cm/s.
In the case of `COP(=O)(O)[C@H](CNC(=O)c1ccc(OCCC2CCNCC2)cc1)NS(=O)(=O)c1ccccc1`, the IC50 ([2]; read-out: IC50) is reported as 3.3 nM and the Papp [1] is reported as < 0.01 ×10⁻⁶ cm/s.
In the case of `O=C(NC[C@@H](NS(=O)(=O)c1ccccc1)[PH](=O)O)c1ccc(OCCC2CCNCC2)cc1`, the IC50 ([2]; read-out: IC50) is reported as 6.3 nM and the Papp [1] is reported as < 0.01 ×10⁻⁶ cm/s.
An IC50 ([2]; read-out: IC50) of 1320 nM was found for `O=C(NC[C@@H](NS(=O)(=O)c1ccccc1)P(O)(O)=S)c1ccc(OCCC2CCNCC2)cc1` in this work.
An IC50 ([2]; read-out: IC50) of 4.4 nM was found for `O=C(NC[C@@H](NS(=O)(=O)c1ccccc1)C(=O)O)c1ccc(OCCC2CCNCC2)cc1` in this work.
For `COP(=O)(OC)[C@@H](CNC(=O)c1ccc(OCCC2CCNCC2)cc1)NS(=O)(=O)c1ccccc1`, the IC50 [2] was “Not Active”.
With `O=C(NC[C@@H](NS(=O)(=O)c1ccccc1)P(=O)(O)O)c1ccc(OCCC2CCNCC2)cc1` the IC50 ([2]; read-out: IC50) was 136 nM and the Papp [1] was < 0.01 ×10⁻⁶ cm/s.
For `O=C(NC[C@H](NS(=O)(=O)c1ccccc1)P(=O)(O)O)c1ccc(OCCC2CCNCC2)cc1`, the IC50 ([2]; read-out: IC50) was 22.7 nM and the Papp [1] was < 0.01 ×10⁻⁶ cm/s.
An IC50 ([2]; read-out: IC50) of 1150 nM was found for `COP(=O)(O)[C@@H](CNC(=O)c1ccc(OCCC2CCNCC2)cc1)NS(=O)(=O)c1ccccc1` in this work.
With `COP(=O)(OC)[C@H](CNC(=O)c1ccc(OCCC2CCNCC2)cc1)NS(=O)(=O)c1ccccc1` the IC50 [2] was “Not Active”.
An IC50 ([2]; read-out: IC50) of 0.81 nM was found for `O=C(NC[C@H](NS(=O)(=O)c1ccccc1)C(=O)O)c1ccc(OCCC2CCNCC2)cc1` in this work.
An IC50 ([2]; read-out: IC50) of 62.5 nM was found for `O=C(NC[C@H](NS(=O)(=O)c1ccccc1)P(O)(O)=S)c1ccc(OCCC2CCNCC2)cc1` in this work.
